In experiment [1] the test system is T1, Chromatin remodeling regulator CECR2 (Homo sapiens), Q9BXF3 [Y520I].
T1 sequence (whole entry): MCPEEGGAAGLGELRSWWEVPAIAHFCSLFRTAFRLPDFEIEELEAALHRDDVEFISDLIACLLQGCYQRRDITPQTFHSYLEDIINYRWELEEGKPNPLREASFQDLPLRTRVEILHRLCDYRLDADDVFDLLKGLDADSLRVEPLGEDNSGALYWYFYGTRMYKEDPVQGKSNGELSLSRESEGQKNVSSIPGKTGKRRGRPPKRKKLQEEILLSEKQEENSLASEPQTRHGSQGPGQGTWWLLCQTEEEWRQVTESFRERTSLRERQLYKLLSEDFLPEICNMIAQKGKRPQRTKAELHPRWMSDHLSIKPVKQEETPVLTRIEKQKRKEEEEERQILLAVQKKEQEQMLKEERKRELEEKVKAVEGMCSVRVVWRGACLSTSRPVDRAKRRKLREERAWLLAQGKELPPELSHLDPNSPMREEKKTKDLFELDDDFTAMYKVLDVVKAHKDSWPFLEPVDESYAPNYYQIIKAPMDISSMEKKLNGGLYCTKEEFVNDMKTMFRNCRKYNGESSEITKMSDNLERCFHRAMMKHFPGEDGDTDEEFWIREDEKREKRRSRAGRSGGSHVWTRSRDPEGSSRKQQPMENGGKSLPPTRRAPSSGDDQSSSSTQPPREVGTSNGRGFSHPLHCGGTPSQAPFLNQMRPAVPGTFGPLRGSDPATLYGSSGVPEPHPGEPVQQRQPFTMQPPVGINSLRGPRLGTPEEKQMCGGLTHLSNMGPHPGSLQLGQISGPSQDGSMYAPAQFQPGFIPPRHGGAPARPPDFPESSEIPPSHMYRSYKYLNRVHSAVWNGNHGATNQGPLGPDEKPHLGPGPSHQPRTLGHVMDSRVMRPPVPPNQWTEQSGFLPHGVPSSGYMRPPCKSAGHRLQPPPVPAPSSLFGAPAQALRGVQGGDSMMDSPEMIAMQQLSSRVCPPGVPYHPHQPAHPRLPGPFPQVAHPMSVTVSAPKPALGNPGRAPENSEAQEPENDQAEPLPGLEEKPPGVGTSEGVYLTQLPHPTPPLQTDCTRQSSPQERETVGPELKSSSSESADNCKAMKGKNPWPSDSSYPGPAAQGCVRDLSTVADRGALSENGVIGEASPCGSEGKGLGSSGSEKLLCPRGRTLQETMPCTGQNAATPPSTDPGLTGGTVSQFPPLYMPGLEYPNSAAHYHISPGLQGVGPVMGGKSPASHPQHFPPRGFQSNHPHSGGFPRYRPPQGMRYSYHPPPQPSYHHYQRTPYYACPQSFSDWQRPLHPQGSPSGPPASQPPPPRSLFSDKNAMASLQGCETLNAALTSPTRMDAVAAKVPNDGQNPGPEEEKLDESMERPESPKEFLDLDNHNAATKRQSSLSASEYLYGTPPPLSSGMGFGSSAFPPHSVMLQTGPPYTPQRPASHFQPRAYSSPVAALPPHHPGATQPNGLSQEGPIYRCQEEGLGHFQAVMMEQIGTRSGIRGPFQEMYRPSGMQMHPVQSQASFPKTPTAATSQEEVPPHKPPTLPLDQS
The experiment in a line: Binding affinity to CECR2 Y520I mutant (unknown origin) assessed as change in melting temperature at 10 uM by SYPRO red dye based differential scanning fluorimetry. The essentials: (§1)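 Differential scanning fluorimetry: aggregate removed by centrifugation, then bromodomain at 4 µM final with 10X SYPRO Red, 10 µM compound and 0.2% DMSO in 20 mM HEPES pH 7.7, 100 mM NaCl. Heated 25 to 95 °C, fluorescence read at 1 °C steps. Apparent Tm taken from melt curves; mean of at least five wells for CECR2.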

Experiment [2] addresses Chromatin remodeling regulator CECR2 (Homo sapiens, UniProt Q9BXF3). The experiment can be described thus: Binding affinity to wild type CECR2 (unknown origin) assessed as change in melting temperature at 10 uM by SYPRO red dye based differential scanning fluorimetry. In outline:
as §1

For experiment [3], the target named is T2, Peregrin (Homo sapiens, UniProt P55201).
T2 sequence (P55201 whole entry): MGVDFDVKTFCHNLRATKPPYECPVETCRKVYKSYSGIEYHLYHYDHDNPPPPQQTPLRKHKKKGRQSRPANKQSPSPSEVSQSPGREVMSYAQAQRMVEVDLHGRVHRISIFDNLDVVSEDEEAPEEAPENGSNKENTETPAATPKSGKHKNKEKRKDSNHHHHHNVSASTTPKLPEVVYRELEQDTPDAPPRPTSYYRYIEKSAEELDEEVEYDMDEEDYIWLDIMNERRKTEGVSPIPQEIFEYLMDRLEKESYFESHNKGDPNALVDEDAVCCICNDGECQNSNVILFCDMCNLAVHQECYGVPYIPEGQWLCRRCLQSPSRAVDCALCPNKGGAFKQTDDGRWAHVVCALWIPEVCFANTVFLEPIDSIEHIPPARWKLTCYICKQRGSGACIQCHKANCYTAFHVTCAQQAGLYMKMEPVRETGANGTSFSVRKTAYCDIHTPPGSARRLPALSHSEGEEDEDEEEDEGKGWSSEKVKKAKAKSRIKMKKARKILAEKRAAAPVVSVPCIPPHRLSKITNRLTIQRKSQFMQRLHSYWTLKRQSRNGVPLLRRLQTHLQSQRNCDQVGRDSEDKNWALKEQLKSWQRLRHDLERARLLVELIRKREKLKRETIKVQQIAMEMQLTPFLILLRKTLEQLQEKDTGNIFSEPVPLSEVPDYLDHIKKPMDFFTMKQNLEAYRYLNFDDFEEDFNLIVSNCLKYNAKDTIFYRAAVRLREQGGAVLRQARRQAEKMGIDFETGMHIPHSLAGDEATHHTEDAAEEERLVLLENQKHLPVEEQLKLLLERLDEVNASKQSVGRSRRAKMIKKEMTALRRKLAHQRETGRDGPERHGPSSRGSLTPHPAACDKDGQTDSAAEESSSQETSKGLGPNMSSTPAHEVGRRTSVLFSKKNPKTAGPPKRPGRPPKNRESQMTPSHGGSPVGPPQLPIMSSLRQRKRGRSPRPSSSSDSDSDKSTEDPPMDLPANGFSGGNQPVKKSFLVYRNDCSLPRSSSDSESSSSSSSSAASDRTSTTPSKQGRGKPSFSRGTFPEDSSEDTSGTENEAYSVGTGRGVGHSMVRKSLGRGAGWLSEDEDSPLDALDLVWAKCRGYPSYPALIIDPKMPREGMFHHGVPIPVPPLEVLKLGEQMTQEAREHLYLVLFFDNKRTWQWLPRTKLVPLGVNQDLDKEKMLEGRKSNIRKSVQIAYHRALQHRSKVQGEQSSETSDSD
The experiment in a line: Displacement of biotinylated JQ1 analog from recombinant His-tagged BRPF1 (unknown origin) incubated for 10 mins by TR-FRET assay. The essentials: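 Bromodomain, then biotinylated ligand, each added with 10 min incubation. Anti-His europium (0.2 nM) plus streptavidin-APC followed for 40 min. 10-point titrations in duplicate, at least 2 independent runs.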

Some results are limits rather than exact numbers.

Chain of Chromatin remodeling regulator CECR2 (Q9BXF3 whole entry, looked up): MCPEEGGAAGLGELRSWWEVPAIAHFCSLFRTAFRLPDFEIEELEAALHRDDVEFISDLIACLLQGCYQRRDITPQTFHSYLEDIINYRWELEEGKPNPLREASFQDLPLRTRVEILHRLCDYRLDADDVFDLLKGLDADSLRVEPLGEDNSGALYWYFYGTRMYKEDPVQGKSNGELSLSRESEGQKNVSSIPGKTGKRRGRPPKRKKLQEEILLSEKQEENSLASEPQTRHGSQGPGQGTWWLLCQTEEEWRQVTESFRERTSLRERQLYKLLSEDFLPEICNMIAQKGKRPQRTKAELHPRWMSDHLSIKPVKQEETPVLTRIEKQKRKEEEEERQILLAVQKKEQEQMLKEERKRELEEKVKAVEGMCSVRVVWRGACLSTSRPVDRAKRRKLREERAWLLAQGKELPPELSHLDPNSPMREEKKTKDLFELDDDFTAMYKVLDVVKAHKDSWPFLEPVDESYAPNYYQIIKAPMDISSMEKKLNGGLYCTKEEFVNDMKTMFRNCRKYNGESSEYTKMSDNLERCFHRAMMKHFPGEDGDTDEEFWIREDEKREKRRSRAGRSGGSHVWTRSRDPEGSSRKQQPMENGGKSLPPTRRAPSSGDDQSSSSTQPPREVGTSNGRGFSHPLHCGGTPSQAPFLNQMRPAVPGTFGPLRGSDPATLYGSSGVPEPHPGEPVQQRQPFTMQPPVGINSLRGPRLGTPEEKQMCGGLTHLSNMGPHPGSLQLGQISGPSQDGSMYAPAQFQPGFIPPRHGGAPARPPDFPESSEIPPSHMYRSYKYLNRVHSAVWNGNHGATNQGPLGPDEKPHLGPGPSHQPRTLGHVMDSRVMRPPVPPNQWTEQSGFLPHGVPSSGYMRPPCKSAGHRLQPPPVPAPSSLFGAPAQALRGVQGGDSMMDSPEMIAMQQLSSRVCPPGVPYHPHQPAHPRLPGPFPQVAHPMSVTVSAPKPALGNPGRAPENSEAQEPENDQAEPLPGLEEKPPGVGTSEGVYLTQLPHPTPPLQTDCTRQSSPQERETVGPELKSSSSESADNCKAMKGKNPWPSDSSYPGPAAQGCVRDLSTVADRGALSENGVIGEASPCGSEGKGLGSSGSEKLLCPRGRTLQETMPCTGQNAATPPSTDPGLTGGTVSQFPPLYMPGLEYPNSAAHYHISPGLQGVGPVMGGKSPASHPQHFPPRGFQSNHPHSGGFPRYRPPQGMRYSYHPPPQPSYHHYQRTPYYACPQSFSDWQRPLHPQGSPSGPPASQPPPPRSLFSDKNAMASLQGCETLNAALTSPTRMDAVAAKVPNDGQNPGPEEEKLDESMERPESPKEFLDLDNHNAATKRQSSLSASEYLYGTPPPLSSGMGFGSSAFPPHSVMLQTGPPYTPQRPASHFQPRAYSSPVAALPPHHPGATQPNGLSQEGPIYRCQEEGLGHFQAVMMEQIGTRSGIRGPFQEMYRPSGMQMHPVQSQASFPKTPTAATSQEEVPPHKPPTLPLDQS

For the compound `CN(C)C(=O)c1cccc(-c2cn(C)c(=O)c3[nH]ccc23)c1`, the ΔTm in experiment [1] was 3 °C; in experiment [2], 6 °C. The IC50 in experiment [3] turned out to be 1.5 µM.
Regarding `C=CCn1cc(-c2cccc(C(=O)N(C)C)c2)c2cc[nH]c2c1=O`, the ΔTm in experiment [1] is -1 °C; in experiment [2] it was 6 °C. The IC50 in experiment [3] is more than 20 µM.

Source of the values: ChEMBL document CHEMBL4425103, “Diving into the Water: Inducible Binding Conformations for BRD4, TAF1(2), BRD9, and CECR2 Bromodomains” (J Med Chem, 2016).
